From ChEMBL document CHEMBL4152236, “Substituted 1,5-naphthyridine derivatives as novel antileishmanial agents. Synthesis and biological evaluation” (Eur J Med Chem, 2018)
pIC50: −log10 of the molar value. Active and inactive are the calls of the source. The calls are words filed in the database; no cut-off is given here.

Columns and labels:
[1] = Cytotoxicity against BALB/c mouse splenocytes assessed as decrease in […] viability after 72 hrs by Alamar blue assay; format: cell-based, Splenocyte
Procedure, shortened: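 Uninfected BALB/c mouse splenocytes, obtained and cultured as for the explants (RPMI, 20% FCS), exposed to compounds at 100 to 0.8 μM for 72 h at 37 °C. Viability read by Alamar Blue. CC50 taken from dose-response curves. Mean ± sd of at least three experiments in triplicate.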

[2] = target: T1, DNA topoisomerase 1 (Homo sapiens, UniProt P11387); experiment: Inhibition of human Top1B expressed in Top1B deficient Saccharomyces cerevisiae EKY3 assessed as decrease in relaxation of supercoiled pSK DNA preincubated for 15 mins followed by DNA addition and measured after 1 to 16 mins by agarose gel electrophoresis; conditions: for pIC50: read-out: IC50
T1 sequence (P11387 whole entry): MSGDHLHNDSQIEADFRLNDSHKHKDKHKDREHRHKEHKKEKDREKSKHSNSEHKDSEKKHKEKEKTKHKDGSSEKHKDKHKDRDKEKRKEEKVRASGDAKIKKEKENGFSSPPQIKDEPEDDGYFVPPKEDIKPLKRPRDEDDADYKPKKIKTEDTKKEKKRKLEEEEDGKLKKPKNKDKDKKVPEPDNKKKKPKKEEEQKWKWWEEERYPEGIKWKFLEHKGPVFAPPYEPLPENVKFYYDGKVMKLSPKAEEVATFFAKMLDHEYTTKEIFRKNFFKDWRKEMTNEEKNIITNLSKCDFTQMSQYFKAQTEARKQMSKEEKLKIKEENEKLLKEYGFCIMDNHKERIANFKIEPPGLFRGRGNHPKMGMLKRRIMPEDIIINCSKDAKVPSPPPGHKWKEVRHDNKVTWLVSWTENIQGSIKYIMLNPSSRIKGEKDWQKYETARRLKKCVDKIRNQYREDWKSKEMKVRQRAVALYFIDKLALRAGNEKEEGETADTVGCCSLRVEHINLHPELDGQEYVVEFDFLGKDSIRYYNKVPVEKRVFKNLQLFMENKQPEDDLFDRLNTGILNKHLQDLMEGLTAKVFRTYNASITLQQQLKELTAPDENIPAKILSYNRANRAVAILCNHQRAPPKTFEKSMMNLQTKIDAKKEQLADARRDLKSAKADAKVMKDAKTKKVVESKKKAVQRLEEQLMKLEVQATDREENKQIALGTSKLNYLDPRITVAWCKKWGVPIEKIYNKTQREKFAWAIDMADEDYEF
Procedure, shortened: (§1)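 Recombinant LTopIB or hTopIB from TopIB-deficient yeast EKY3 (galactose-induced), purified on phosphocellulose then phenyl-Sepharose. Enzyme (1 unit) preincubated with compound for 15 min at 37 °C. Then 0.5 μg supercoiled pSK DNA added in 10 mM Tris-HCl pH 7.5, 5 mM MgCl₂, 0.1 mM EDTA, 50 mM KCl, BSA. Incubated at 37 °C, stopped with 1% SDS. Agarose gel; relaxed and supercoiled bands quantified.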

[3] = tested on: Leishmania infantum; experiment: Leishmanicidal activity against amastigote stage of iRFP expressing Leishmania infantum BCN150 infected in BALB/c mouse splenocytes assessed as decrease in parasite viability after 72 hrs; format: functional, organism-based; conditions: BCN150, 72 h
Procedure, shortened: (§2)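 Female BALB/c mice infected intravenously with metacyclic L. infantum-iRFP promastigotes. After 5 weeks, spleens collagenase-digested (2 mg/mL, 20 min, 37 °C); splenocytes plated in RPMI with 20% FCS. Compounds added at 10 to 0.07 μM for 72 h. Infrared emission read at 708 nm; IC50 is the 50% reduction versus DMSO control. SI = CC50 in uninfected splenocytes / amastigote IC50.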

[4] = Selectivity index, ratio of CC50 for BALB/c mouse splenocytes to IC50 for amastigote stage of iRFP expressing Leishmania infantum BCN150 infected in BALB/c mouse splenocytes; format: toxicity, cell-based; conditions: read-out: Ratio CC50/IC50; procedure, shortened: as §2
[5] = tested on: Leishmania infantum; experiment: Leishmanicidal activity against promastigote stage of iRFP expressing Leishmania infantum BCN150 assessed as decrease in parasite viability; format: functional, organism-based
Procedure, shortened: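 Promastigotes grown in M199 with 10% heat-inactivated FCS, seeded at 10^6 cells/mL. Compounds given as three-fold DMSO stock dilutions, final DMSO ≤0.1%. Viability read as infrared fluorescence (ex 684, em 708 nm). IC50 is the 50% emission reduction versus DMSO control, from nonlinear fits. Triplicate wells.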

[6] = tested on: Leishmania donovani; experiment: Inhibition of Leishmania donovani Top1B expressed in Top1B deficient Saccharomyces cerevisiae EKY3 assessed as decrease in relaxation of supercoiled pSK DNA at 100 uM at 37 degC preincubated for 15 mins followed by DNA addition and measured after 1 to 16 mins by agarose gel electrophoresis; procedure, shortened: as §1
[7] = Inhibition of Leishmania donovani Top1B expressed in Top1B deficient Saccharomyces cerevisiae EKY3 assessed as decrease in relaxation of supercoiled pSK DNA preincubated for 15 mins followed by DNA addition and measured after 1 to 16 mins by agarose gel electrophoresis; conditions: for pIC50: read-out: IC50; procedure, shortened: as §1

Compound	pIC50 [2]	inhibition [6]	pIC50 [7]	IC50 [7]	IC50 [2]	CC50 at 72 h [1]	pIC50 [3]	selectivity ratio [4]	pIC50 [5]
COc1cccc(-c2cc(-c3ccccc3)c3ncccc3n2)c1	4.09	–	–	–	–	157 µM	6.24	272	< 4.00
c1ccc(-c2cc(-c3ccccc3)c3ncccc3n2)cc1	4.95	Active	–	–	–	54.8 µM	5.07	6.5	4.57
Fc1ccc(-c2cc(-c3ccsc3)c3ncccc3n2)cc1	4.36	–	4.31	–	–	32.5 µM	5.10	4.1	4.17
Fc1ccc(-c2cc(-c3ccccc3)c3ncccc3n2)cc1	4.14	–	4.09	–	–	124 µM	5.13	16.7	< 4.00
CC[C@@]1(O)C(=O)OCc2c1cc1n(c2=O)Cc2cc3ccccc3nc2-1 [CAMPTOTHECIN]	–	–	4.12	–	–	–	–	–	–
C[C@@H]1[C@H](O)[C@@H](C)/C=C/C=C/C=C/C=C/C=C/C=C/C=C/[C@H](O[C@@H]2O[C@H](C)[C@@H](O)[C@H](N)[C@@H]2O)C[C@@H]2O[C@](O)(C[C@@H](O)C[C@@H](O)[C@H](O)CC[C@@H](O)C[C@@H](O)CC(=O)O[C@H]1C)C[C@H](O)[C@H]2C(=O)O [AMPHOTERICIN B]	–	–	–	–	–	> 20 µM	–	> 62.5	–
Fc1ccc(-c2cc(-c3ccc(-c4ccccc4)cc3)c3ncccc3n2)cc1	4.08	–	4.24	–	–	153 µM	5.30	30.2	4.35
Cc1c(-c2ccc(C(F)(F)F)cc2)nc2cccnc2c1-c1ccccc1	4.15	–	4.12	–	–	126 µM	5.63	53.2	< 4.00
O=[N+]([O-])c1cccc(-c2cc(-c3ccccc3)c3ncccc3n2)c1	–	–	–	–	Not Active	146 µM	5.99	143	4.10
Fc1ccc(-c2cc(-c3ccccc3)c3ncccc3n2)cc1F	4.14	–	4.12	–	–	21.7 µM	5.55	7.7	< 4.00
O=[N+]([O-])c1cccc(-c2cc(-c3ccc(-c4ccccc4)cc3)c3ncccc3n2)c1	4.17	–	4.10	–	–	30.1 µM	6.54	104	4.82

Further lines, with some results ahead:

pIC50 [2]	inhibition [6]	pIC50 [7]	IC50 [7]	IC50 [2]	Compound	CC50 at 72 h [1]	pIC50 [3]	selectivity ratio [4]	pIC50 [5]
4.29	–	–	–	–	FC(F)(F)c1ccc(-c2cc(-c3ccc(C(F)(F)F)cc3)c3ncccc3n2)cc1	178 µM	5.02	18.8	< 4.00
4.14	–	4.16	–	–	FC(F)(F)c1ccc(-c2cc(-c3ccccc3)c3ncccc3n2)cc1	65.7 µM	6.33	140	4.43
–	–	–	Not Active	Not Active	COc1ccc(-c2cc(-c3ccc([N+](=O)[O-])cc3)nc3cccnc23)cc1	109 µM	6.24	187	4.68
4.09	–	4.20	–	–	FC(F)(F)c1ccc(-c2cc(-c3ccsc3)c3ncccc3n2)cc1	181 µM	5.44	49.4	< 4.00
–	–	–	–	Not Active	COc1ccc(-c2cc(-c3ccc(C(F)(F)F)cc3)nc3cccnc23)cc1	152 µM	5.65	67.1	< 4.00
–	–	–	Not Active	Not Active	COc1ccc(-c2cc(-c3ccc(F)cc3)nc3cccnc23)cc1	24.2 µM	6.12	31.8	4.01
–	–	–	Not Active	Not Active	COc1ccc(-c2cc(-c3cccc([N+](=O)[O-])c3)nc3cccnc23)cc1	133 µM	5.42	35.1	4.35
